ChEMBL document CHEMBL3400112, “Design, syntheses, and pharmacological characterization of 17-cyclopropylmethyl-3,14β-dihydroxy-4,5α-epoxy-6α-(isoquinoline-3'-carboxamido)morphinan analogues as opioid receptor ligands” (Bioorg Med Chem, 2015)
Calls of active or inactive are those of the source. The calls are words filed in the database; no cut-off is given here.

Assays:
Mu-type opioid receptor [1] = molecular target: T1, Mu-type opioid receptor (Mus musculus, UniProt P42866); assay: Displacement of [3H]naloxane from mouse MOR expressed in CHO cells after […]; type: cell-based
T1 sequence (P42866 whole entry): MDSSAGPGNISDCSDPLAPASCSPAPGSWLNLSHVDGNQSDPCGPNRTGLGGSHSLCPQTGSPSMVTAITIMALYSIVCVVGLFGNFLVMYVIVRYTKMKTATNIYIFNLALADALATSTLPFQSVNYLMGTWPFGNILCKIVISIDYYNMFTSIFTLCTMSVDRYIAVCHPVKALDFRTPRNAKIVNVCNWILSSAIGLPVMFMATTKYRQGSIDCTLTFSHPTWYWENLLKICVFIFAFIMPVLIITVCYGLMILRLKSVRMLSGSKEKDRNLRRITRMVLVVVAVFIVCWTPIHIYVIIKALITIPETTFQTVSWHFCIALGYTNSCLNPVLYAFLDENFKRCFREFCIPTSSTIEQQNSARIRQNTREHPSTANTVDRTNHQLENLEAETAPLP

[2] = molecular target: T2, Kappa-type opioid receptor (Mus musculus, UniProt P33534); assay: Displacement of [3H]diprenorphine from mouse KOR expressed in CHO cells after […]; type: cell-based
T2 sequence (P33534 whole entry): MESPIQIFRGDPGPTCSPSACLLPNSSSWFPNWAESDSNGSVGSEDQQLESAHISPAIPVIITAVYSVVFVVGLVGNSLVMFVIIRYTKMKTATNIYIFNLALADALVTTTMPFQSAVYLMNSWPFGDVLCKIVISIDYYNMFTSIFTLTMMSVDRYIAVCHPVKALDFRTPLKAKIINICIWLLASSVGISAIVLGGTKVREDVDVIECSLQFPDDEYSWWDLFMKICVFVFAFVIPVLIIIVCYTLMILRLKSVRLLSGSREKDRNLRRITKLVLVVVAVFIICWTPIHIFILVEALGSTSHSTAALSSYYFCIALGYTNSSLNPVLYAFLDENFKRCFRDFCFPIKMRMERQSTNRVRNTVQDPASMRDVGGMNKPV

[3] = molecular target: T3, Delta-type opioid receptor (Mus musculus, UniProt P32300); assay: Displacement of [3H]naltrindole from mouse DOR expressed in CHO cells after […]; type: cell-based
T3 sequence (P32300 whole entry): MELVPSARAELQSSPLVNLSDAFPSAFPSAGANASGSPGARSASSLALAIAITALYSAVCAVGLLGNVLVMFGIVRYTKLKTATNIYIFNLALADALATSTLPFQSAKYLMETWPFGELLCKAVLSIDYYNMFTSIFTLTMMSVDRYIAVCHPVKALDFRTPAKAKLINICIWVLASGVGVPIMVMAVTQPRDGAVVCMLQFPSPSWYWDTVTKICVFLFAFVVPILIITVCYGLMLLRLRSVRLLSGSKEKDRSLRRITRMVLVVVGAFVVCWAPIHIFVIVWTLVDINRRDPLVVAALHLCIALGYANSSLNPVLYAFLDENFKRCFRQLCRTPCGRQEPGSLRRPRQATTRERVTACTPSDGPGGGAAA

Mus musculus [4] = species: Mus musculus; assay: Selectivity ratio of Ki for mouse DOR to Ki for mouse MOR
Mus musculus [5] = species: Mus musculus; assay: Selectivity ratio of Ki for mouse KOR to Ki for mouse MOR
Mu-type opioid receptor [6] = molecular target: T1, Mu-type opioid receptor; assay: Stimulation of mouse MOR expressed in CHO cells after […] by [35S]GTPgammaS binding assay; type: functional, cell-based
[7] = molecular target: Mu-type opioid receptor (Mus musculus) (UniProt P42866); assay: Stimulation of mouse MOR expressed in CHO cells after […] by [35S]GTPgammaS binding assay relative to DAMGO; type: functional, cell-based
Sequence of Mu-type opioid receptor (Mus musculus) (P42866 whole entry): as the sequence (P42866 whole entry) above

Mus musculus [8] = assay: Reversal of morphine-induced antinociceptive activity in Swiss-Webster mouse at 1 mg/kg, sc administered 5 mins prior to morphine challenge measured after 20 mins by warm water tail-flick test relative to control; type: functional
Mus musculus [9] = assay: Antinociceptive activity in Swiss-Webster mouse at 10 mg/kg, sc after 20 mins by warm water tail-flick test relative to control; type: functional; details: route subcutaneous
Mus musculus [10] = assay: Antinociceptive activity in sc dosed Swiss-Webster mouse after 20 mins by warm water tail-flick test relative to control; type: functional
[11] = molecular target: T2, Kappa-type opioid receptor; assay: Partial agonist activity at mouse KOR expressed in CHO cells after […] by [35S]GTPgammaS binding assay; type: functional, cell-based
[12] = molecular target: T3, Delta-type opioid receptor; assay: Agonist activity at mouse DOR expressed in CHO cells after […] by [35S]GTPgammaS binding assay; type: functional, cell-based
[13] = molecular target: Delta-type opioid receptor (Mus musculus) (UniProt P32300); assay: Agonist activity at mouse DOR expressed in CHO cells after […] by [35S]GTPgammaS binding assay relative to SNC80; type: functional, cell-based
Sequence of Delta-type opioid receptor (Mus musculus) (P32300 whole entry): as the sequence (P32300 whole entry) above

Mu-type opioid receptor [14] = molecular target: T4, Mu-type opioid receptor (Homo sapiens, UniProt P35372); assay: Agonist activity at human MOR expressed in CHO cells assessed as increase in intracellular Ca2+ level after 30 mins by microplate reader analysis; type: functional, cell-based
T4 sequence (P35372 whole entry): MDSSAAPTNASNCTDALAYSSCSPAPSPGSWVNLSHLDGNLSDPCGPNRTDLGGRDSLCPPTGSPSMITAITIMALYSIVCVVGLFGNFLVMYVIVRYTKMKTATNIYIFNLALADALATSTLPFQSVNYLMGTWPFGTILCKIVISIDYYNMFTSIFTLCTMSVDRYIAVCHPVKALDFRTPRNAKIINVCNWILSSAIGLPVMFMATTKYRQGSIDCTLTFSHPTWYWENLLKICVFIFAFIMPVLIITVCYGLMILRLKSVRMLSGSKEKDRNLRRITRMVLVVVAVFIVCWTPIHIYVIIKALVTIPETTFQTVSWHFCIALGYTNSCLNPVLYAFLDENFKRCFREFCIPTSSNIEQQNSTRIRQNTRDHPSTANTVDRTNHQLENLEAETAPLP
Method in brief: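 Gαqi5-transfected hMOR-CHO cells (DMEM/F12, 10% FBS, hygromycin B, 37 °C/5% CO2), plated 4 h post-transfection, grown 24 h, loaded 30 min with Fluo-4 AM plus probenecid in HBSS:HEPES. Test agent at varying concentrations in triplicate added after 15 s of reading. Fluorescence 494/516 nm over 120 s; at least three independent experiments.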

Mu-type opioid receptor [15] = molecular target: T4, Mu-type opioid receptor; assay: Antagonist activity at human MOR expressed in CHO cells assessed as inhibition of DAMGO-induced increase in intracellular Ca2+ level incubated for 15 mins prior to DAMGO addition by microplate reader analysis; type: functional, cell-based
Mus musculus [16] = assay: Reversal of morphine-induced antinociceptive activity in sc dosed Swiss-Webster mouse administered 5 mins prior to morphine challenge measured after 20 mins by warm water tail-flick test relative to control; type: functional
[17] = molecular target: T2, Kappa-type opioid receptor; assay: Agonist activity at mouse KOR expressed in CHO cells after […] by [35S]GTPgammaS binding assay; type: functional, cell-based
[18] = molecular target: Kappa-type opioid receptor (Mus musculus) (UniProt P33534); assay: Agonist activity at mouse KOR expressed in CHO cells after […] by [35S]GTPgammaS binding assay relative to (+/-)-trans-U50488; type: functional, cell-based
Sequence of Kappa-type opioid receptor (Mus musculus) (P33534 whole entry): as the sequence (P33534 whole entry) above

Mus musculus [19] = species: Mus musculus; assay: Selectivity ratio of EC50 for mouse KOR to EC50 for mouse MOR
Mus musculus [20] = species: Mus musculus; assay: Selectivity ratio of EC50 for mouse DOR to EC50 for mouse MOR
[21] = molecular target: Delta-type opioid receptor (Mus musculus) (UniProt P32300); assay: Agonist activity at mouse DOR expressed in CHO cells after […] by [35S]GTPgammaS binding assay relative to naltrexone; type: functional, cell-based
Mus musculus [22] = assay: Reversal of morphine-induced antinociceptive activity in Swiss-Webster mouse assessed as escape jumps at 30 to 100 mg/kg, sc measured after 3 mins up to 20 mins; type: functional, organism-based
Method in brief: (§1)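 After 72 h and 30 min habituation in an observation chamber, withdrawal was precipitated by s.c. test agent. Escape jumps and wet-dog shakes counted over 20 min, starting within 3 min of dosing; at least six mice per dose.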

Mus musculus [23] = assay: Reversal of morphine-induced antinociceptive activity in Swiss-Webster mouse assessed as wet-dog shakes at 30 to 100 mg/kg, sc measured after 3 mins up to 20 mins; type: functional, organism-based; method in brief: as §1
Mus musculus [24] = assay: Induction of escape jumps in Swiss-Webster mouse at 30 mg/kg, sc measured after 3 mins up to 20 mins; type: organism-based; design: dose 30 mg/kg, route subcutaneous; details: in vivo; method in brief: as §1
Mus musculus [25] = assay: Induction of wet-dog shakes in Swiss-Webster mouse at 30 mg/kg, sc measured after 3 mins up to 20 mins; type: organism-based; design: dose 30 mg/kg, route subcutaneous; details: in vivo; method in brief: as §1

SMILES | Ki (Mu-type opioid receptor [1]) | Ki [2] | Ki [3] | Ratio Ki (Mus musculus [4]) | Ratio Ki (Mus musculus [5]) | EC50 (Mu-type opioid receptor [6]) | Emax [7] | other results
O=C(N[C@H]1CC[C@@]2(O)[C@H]3Cc4ccc(O)c5c4[C@@]2(CCN3CC2CC2)[C@H]1O5)c1cc2ccc([N+](=O)[O-])cc2cn1 | 3.6 nM | 16 nM | 55.3 nM | 4.5 | 16 | 42.7 nM | 13.4% | Activity (Mus musculus [8]): inactive
CN1Cc2ccccc2C[C@H]1C(=O)N[C@H]1CC[C@@]2(O)[C@H]3Cc4ccc(O)c5c4[C@@]2(CCN3CC2CC2)[C@H]1O5 |  |  |  | 2.3 | 3.2 |  |  | 
Cc1nc(C(=O)N[C@H]2CC[C@@]3(O)[C@H]4Cc5ccc(O)c6c5[C@@]3(CCN4CC3CC3)[C@H]2O6)cc2ccccc12 |  |  |  |  |  |  |  | MPE (Mus musculus [9]): <20%
O=C(CCc1cc2ccccc2cn1)N[C@H]1CC[C@@]2(O)[C@H]3Cc4ccc(O)c5c4[C@@]2(CCN3CC2CC2)[C@H]1O5 |  |  |  | 2.4 | 12 |  |  | 
CN(C)c1ccc2c(c1)CN(C)C(C(=O)N[C@H]1CC[C@@]3(O)[C@H]4Cc5ccc(O)c6c5[C@@]3(CCN4CC3CC3)[C@H]1O6)C2 (some centres not stated) | 1.79 nM | 4.91 nM | 4.5 nM | 2.7 | 2.5 | 11.4 nM | 26.2% | 
CN(C)c1ccc2cc(C(=O)N[C@H]3CC[C@@]4(O)[C@H]5Cc6ccc(O)c7c6[C@@]4(CCN5CC4CC4)[C@H]3O7)ncc2c1 | 4.4 nM | 88 nM | 68.6 nM | 20 | 16 | 4.7 nM | 6.32% | Activity (Mus musculus [8]): inactive
COc1c(C(=O)N[C@H]2CC[C@@]3(O)[C@H]4Cc5ccc(O)c6c5[C@@]3(CCN4CC3CC3)[C@H]2O6)nc(Cl)c2ccccc12 |  |  |  |  |  |  |  | ED50 (Mus musculus [10]): 0.73 mg/kg; EC50 [11]: 26.4 nM; EC50 [12]: 32.6 nM; Emax [13]: 54.8%; Activity (Mu-type opioid receptor [14]): inactive; IC50 (Mu-type opioid receptor [15]): 23.7 nM; inhibition (Mu-type opioid receptor [15]): Dose-dependent effect
O=C(N[C@H]1CC[C@@]2(O)[C@H]3Cc4ccc(O)c5c4[C@@]2(CCN3CC2CC2)[C@H]1O5)c1cc2cc([N+](=O)[O-])ccc2cn1 | 5.7 nM | 27.9 nM | 94.7 nM | 4.9 | 16 | 31.5 nM | 12.5% | AD50 (Mus musculus [16]): 0.92 mg/kg; MPE (Mus musculus [8]; route subcutaneous): 8.9%; EC50 [17]: 62.6 nM; Emax [18]: 21.1%; EC50 [12]: 108 nM; Emax [13]: 67.7%; Ratio EC50 (Mus musculus [19]): 2; Ratio EC50 (Mus musculus [20]): 3.4; Ratio [21]: 10; Activity (Mu-type opioid receptor [14]): inactive; IC50 (Mu-type opioid receptor [15]): 2730 nM; inhibition (Mu-type opioid receptor [15]): Dose-dependent effect; Activity (Mus musculus [22]): inactive; Activity (Mus musculus [23]): inactive; Activity (Mus musculus [24]): Non-toxic; Activity (Mus musculus [25]): Non-toxic
N#Cc1nc(C(=O)N[C@H]2CC[C@@]3(O)[C@H]4Cc5ccc(O)c6c5[C@@]3(CCN4CC3CC3)[C@H]2O6)cc2ccccc12 |  |  |  | 10 | 131 |  |  | MPE (Mus musculus [9]): 56.9%
O=C(Cc1cc2ccccc2cn1)N[C@H]1CC[C@@]2(O)[C@H]3Cc4ccc(O)c5c4[C@@]2(CCN3CC2CC2)[C@H]1O5 |  |  |  | 0.9 | 10 |  |  | 
O=C(N[C@H]1CC[C@@]2(O)[C@H]3Cc4ccc(O)c5c4[C@@]2(CCN3CC2CC2)[C@H]1O5)c1ncc2ccccc2c1O |  |  |  |  |  |  |  | MPE (Mus musculus [9]): <20%
O=C(N[C@H]1CC[C@@]2(O)[C@H]3Cc4ccc(O)c5c4[C@@]2(CCN3CC2CC2)[C@H]1O5)c1ncc2ccccc2n1 |  |  |  | 4.6 | 71 |  |  | 
COc1cc2cnc(C(=O)N[C@H]3CC[C@@]4(O)[C@H]5Cc6ccc(O)c7c6[C@@]4(CCN5CC4CC4)[C@H]3O7)cc2cc1OC | 13.4 nM | 61 nM | 69.2 nM | 4.6 | 5.2 | 85.2 nM | 14% | 
O=C(N[C@H]1CC[C@@]2(O)[C@H]3Cc4ccc(O)c5c4[C@@]2(CCN3CC2CC2)[C@H]1O5)c1nc(Cl)c2ccccc2c1O |  |  |  | 25 | 24 |  |  | 
O=C(N[C@H]1CC[C@@]2(O)[C@H]3Cc4ccc(O)c5c4[C@@]2(CCN3CC2CC2)[C@H]1O5)c1cc2ccccc2cn1 |  |  |  |  |  |  |  | AD50 (Mus musculus [16]): 0.45 mg/kg; EC50 [17]: 10.9 nM; Emax [18]: 13.1%; EC50 [12]: 98.6 nM; Emax [13]: 53.5%
O=C(CNC(=O)c1cc2ccccc2cn1)N[C@H]1CC[C@@]2(O)[C@H]3Cc4ccc(O)c5c4[C@@]2(CCN3CC2CC2)[C@H]1O5 |  |  |  | 0.2 | 3.4 |  |  | 
